ChEMBL document CHEMBL1124407, “Synthesis of gastrin antagonists, analogues of the C-terminal tetrapeptide of gastrin, by introduction of a beta-homo residue” (J Med Chem, 1989)
Where a SMILES comes first, the peptide text is derived from it. [ ]: non-standard residue; d: D form. The star is where a group is joined. β3hF = N[C@H](CC(=O)O)Cc1ccccc1; Boc = CC(C)(C)OC(=O)*

tested on: Rattus norvegicus; experiment: Activity of compound on in vivo gastrin-induced acid secretion in rats; Agonist; format: functional, organism-based; details: filed as agonist
Outline: (§1)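 Anesthetized rats; cumulative gastric pH recorded over time as the index of acid secretion. Peptides and (Leu15)-human gastrin I were given as intravenous bolus in 0.9% NaCl. Secreted H+ was taken from the difference between stimulated and basal traces. For inhibition, peptide in alkaline water was injected together with gastrin (usually 80 pmol) at various doses. Response was expressed as percent of the gastrin-alone H+ output.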

| Compound | ED50 |
| --- | --- |
| CC(C)C[C@H](NC(=O)[C@H](Cc1c[nH]c2ccccc12)NC(=O)OC(C)(C)C)C(=O)N[C@@H](CC(=O)O)C(=O)N[C@@H](Cc1ccccc1)C(N)=O (Boc-WLDF-NH2) | Agonist |

molecular target: T1, Gastrin/cholecystokinin type B receptor (Rattus norvegicus) (UniProt P30553); experiment: Activity in vivo gastrin-induced acid secretion in rats; format: functional, organism-based; details: not given; outline: as §1
T1 sequence (whole entry): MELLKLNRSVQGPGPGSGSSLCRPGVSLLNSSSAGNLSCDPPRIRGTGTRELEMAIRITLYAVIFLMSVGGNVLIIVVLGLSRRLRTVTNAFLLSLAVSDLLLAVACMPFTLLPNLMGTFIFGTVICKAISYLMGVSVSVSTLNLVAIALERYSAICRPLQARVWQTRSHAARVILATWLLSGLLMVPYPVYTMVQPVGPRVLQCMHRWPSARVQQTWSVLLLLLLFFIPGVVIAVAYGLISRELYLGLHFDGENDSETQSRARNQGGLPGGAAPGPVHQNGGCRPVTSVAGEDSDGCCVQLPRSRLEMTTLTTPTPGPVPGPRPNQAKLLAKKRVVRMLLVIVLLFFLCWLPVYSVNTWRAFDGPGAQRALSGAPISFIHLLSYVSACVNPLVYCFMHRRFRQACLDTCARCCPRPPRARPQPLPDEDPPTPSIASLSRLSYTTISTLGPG

| ED50 [mg/kg] | Compound |
| --- | --- |
| 2.5 | CC(C)CC(NC(=O)[C@@H](Cc1c[nH]c2ccccc12)NC(=O)OC(C)(C)C)C(=O)N[C@H](CC(=O)O)CC(=O)NCCc1ccccc1 (stereo in doubt) |
| 0.5 | CC(C)C[C@H](NC(=O)[C@H](Cc1c[nH]c2ccccc12)NC(=O)OC(C)(C)C)C(=O)N[C@H](CC(=O)O)CC(=O)NCCc1ccccc1 |
| 0.5 | CC(C)CC(CC(=O)NC(CC(=O)O)C(=O)NCc1ccccc1)NC(=O)C(Cc1c[nH]c2ccccc12)NC(=O)OC(C)(C)C (stereo not drawn) |
| 0.5 | CC(C)C[C@@H](CC(=O)NC(CC(=O)O)C(=O)NCCc1ccccc1)NC(=O)[C@@H](Cc1c[nH]c2ccccc12)NC(=O)OC(C)(C)C (stereo partly drawn) |
| 0.5 | CC(C)CC(CC(=O)NC(CC(=O)O)C(=O)NCCc1ccccc1)NC(=O)C(Cc1c[nH]c2ccccc12)NC(=O)OC(C)(C)C (stereo not drawn) |
| 7.5 | CC(C)C[C@H](CC(=O)N[C@@H](CC(=O)O)C(=O)N[C@@H](Cc1ccccc1)C(N)=O)NC(=O)[C@@H](Cc1c[nH]c2ccccc12)NC(=O)OC(C)(C)C |
| 0.8 | CC(C)CC(CC(=O)N[C@H](CC(=O)O)C(=O)NCCc1ccccc1)NC(=O)C(Cc1c[nH]c2ccccc12)NC(=O)OC(C)(C)C (stereo partly drawn) |
| 5 | CC(C)C[C@@H](CC(=O)NC(CC(=O)O)C(=O)NCc1ccccc1)NC(=O)[C@@H](Cc1c[nH]c2ccccc12)NC(=O)OC(C)(C)C (stereo partly drawn) |
| 1.5 | CC(C)CC(CC(=O)N[C@H](CC(=O)O)C(=O)NCc1ccccc1)NC(=O)C(Cc1c[nH]c2ccccc12)NC(=O)OC(C)(C)C (stereo partly drawn) |

More lines, now with the values behind:

| Compound | ED50 [mg/kg] |
| --- | --- |
| CC(C)CC(CC(=O)N[C@H](CC(=O)O)C(=O)N[C@H](Cc1ccccc1)C(N)=O)NC(=O)C(Cc1c[nH]c2ccccc12)NC(=O)OC(C)(C)C (stereo partly drawn) | 5 |
| CC(C)CC(NC(=O)[C@@H](Cc1c[nH]c2ccccc12)NC(=O)OC(C)(C)C)C(=O)N[C@H](CC(=O)O)CC(=O)NCc1ccccc1 (stereo in doubt) | 1 |
| CC(C)C[C@H](NC(=O)[C@H](Cc1c[nH]c2ccccc12)NC(=O)OC(C)(C)C)C(=O)N[C@H](CC(=O)O)CC(=O)NCc1ccccc1 | 0.2 |
| CC(C)C[C@H](NC(=O)[C@H](Cc1c[nH]c2ccccc12)NC(=O)OC(C)(C)C)C(=O)N[C@H](CC(=O)O)CC(=O)N[C@@H](Cc1ccccc1)C(N)=O | 0.1 |
| CC(C)C[C@H](NC(=O)[C@H](Cc1c[nH]c2ccccc12)NC(=O)OC(C)(C)C)C(=O)N[C@H](CC(=O)O)CC(=O)N[C@H](Cc1ccccc1)C(N)=O | 0.1 |
| CC(C)C[C@H](NC(=O)[C@H](Cc1c[nH]c2ccccc12)NC(=O)OC(C)(C)C)C(=O)N[C@@H](CC(=O)O)C(=O)N[C@H](CC(N)=O)Cc1ccccc1 (Boc-WLD[β3hF]-NH2) | 7 |
| CC(C)C[C@@H](CC(=O)N[C@@H](CC(=O)O)C(=O)N[C@@H](Cc1ccccc1)C(N)=O)NC(=O)[C@H](Cc1c[nH]c2ccccc12)NC(=O)OC(C)(C)C | 1.5 |
| CC(C)CC(NC(=O)[C@@H](Cc1c[nH]c2ccccc12)NC(=O)OC(C)(C)C)C(=O)N[C@H](CC(=O)O)CC(=O)NC(Cc1ccccc1)C(N)=O (stereo in doubt) | 2.5 |
